Experimental data from different studies.
Each line is one published result; the experiments were not run side by side.
Target: Serine/threonine-protein kinase 17A (STK17A, Homo sapiens, UniProt Q9UEE5)
Sequence (Q9UEE5 1-414, as in one of the studies): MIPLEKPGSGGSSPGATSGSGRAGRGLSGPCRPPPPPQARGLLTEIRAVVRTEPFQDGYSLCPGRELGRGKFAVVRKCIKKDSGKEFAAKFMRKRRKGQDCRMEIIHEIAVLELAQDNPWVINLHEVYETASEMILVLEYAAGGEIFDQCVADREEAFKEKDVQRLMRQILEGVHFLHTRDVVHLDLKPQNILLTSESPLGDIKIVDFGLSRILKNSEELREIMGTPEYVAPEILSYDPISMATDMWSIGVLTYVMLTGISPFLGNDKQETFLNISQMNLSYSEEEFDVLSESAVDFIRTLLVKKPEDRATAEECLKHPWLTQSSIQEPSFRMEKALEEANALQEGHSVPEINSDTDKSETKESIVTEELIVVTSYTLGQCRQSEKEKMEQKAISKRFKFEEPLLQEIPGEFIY

CN(C)c1ncc(F)c(-c2cnn3ncccc23)n1
remaining binding (binding; 1 µM): 95%

O=C(c1ccc(Nc2nccc(-c3cc4ccccc4s3)n2)cc1)N1CCC(N2CCCC2)CC1
remaining binding (binding; competition with immobilised ligand; 1 µM): 0.3%

C[C@H](c1cccc(C#N)c1)n1cc(Cl)cc(C(N)=O)c1=N
remaining binding (cell-free assay; competition with immobilised ligand; 1 µM): 85%

CN(CCCC(F)(F)F)c1nccc(-c2cnn3ncccc23)n1
remaining binding (binding; 1 µM): 100%

COc1ccc2c(O[C@@H]3C[C@H]4C(=O)N[C@]5(C(=O)O)CC5/C=C\CCCCC[C@H](NC(=O)OC5CCCC5)C(=O)N4C3)cc(-c3csc(NC(=O)C(C)C)n3)nc2c1C (stereo partly shown)
remaining binding (cell-free assay; competition with immobilised ligand; 1 µM): 99%

CNC(=O)[C@@H]1CC[C@@H](n2c(-c3ccc4cnccc4c3)nc3ccc(C(=O)NCc4cccc(C(N)=O)c4)cc32)C1
remaining binding (binding; competition with immobilised ligand; 1 µM): 100%

O=C(c1ccc(Nc2ncc(Cl)c(-c3cc4ccccc4s3)n2)cc1)N1CCC(N2CCCC2)CC1
remaining binding (binding; competition with immobilised ligand; 1 µM): 0%

N[C@H]1CCN(c2nccc(-c3cnn4ncccc34)n2)C1
remaining binding (binding; 1 µM): 100%

COc1ncc2cc3ccccc3nc2c1C#N
remaining binding (cell-free assay; competition with immobilised ligand; 5 µM): 100%

CN(c1nccc(-c2cnn3ncccc23)n1)C1CC1
remaining binding (binding; 1 µM): 100%

CSc1cccnc1N1CCN(Cc2nc3ccccc3[nH]2)CC1
remaining binding (cell-free assay; competition with immobilised ligand; 1 µM): 98%

COc1cnc(Nc2cccc(S(N)(=O)=O)c2)nc1N1CCN(c2ccccc2)CC1
remaining binding (binding; competition with immobilised ligand; 1 µM): 100%

C=CC(=O)N1CCC(C(=O)NCC(=O)N2CCN(c3nc(-c4cnc(N)nc4C(F)F)nc(N4CCOCC4)n3)CC2)CC1
remaining binding (binding; competition with immobilised ligand; 1 µM): 100%

O=C(NCc1ncc(C(F)(F)F)cc1Cl)c1ccc2c(c1)C1(CCS(=O)(=O)CC1)[C@@H](C1CC1)N2S(=O)(=O)c1ccc(F)cc1
remaining binding (cell-free assay; competition with immobilised ligand; 1 µM): 73%

O=C(Nc1c[nH]nc1C(=O)NC1CCNCC1)c1cc(F)cc(F)c1
remaining binding (binding; competition with immobilised ligand; 1 µM): 95%

c1ccc(N2CCN(Cc3nc4ccccc4[nH]3)CC2)nc1
remaining binding (cell-free assay; competition with immobilised ligand; 1 µM): 100%

CN(C)c1nccc(-c2cnc3ncccn23)n1
remaining binding (binding; 1 µM): 100%

O=C(NCCCN1CCOCC1)c1ccc(Nc2nccc(-c3cc4ccccc4s3)n2)cc1
remaining binding (binding; competition with immobilised ligand; 1 µM): 0%

C[C@@H]1CCN(c2nccc(-c3cnn4ncccc34)n2)C1
remaining binding (binding; 1 µM): 19%

Cn1nc(C(=O)NCc2ccc(C(=O)O)cc2)cc1-c1ccc2[nH]ccc2c1
remaining binding (cell-free assay; competition with immobilised ligand; 0.1 µM): 92%

Cc1cnn2ncc(-c3ccnc(N(C)C)n3)c2c1
remaining binding (binding; 1 µM): 86%

C[C@@H](c1ccc(-n2cnc3c(N)ncnc32)cc1)N1CCc2nn(C)c(Cc3ccccc3)c2C1=O
remaining binding (binding; competition with immobilised ligand; 0.1 µM): 91%
